This is a sample that favours compounds with a hit; in the whole collection about 4% have one here.
E-selectin induc: E-selectin induction on HUVECs | P16581 | HUVEC E-selectin immunofluorescence imaging; normalized: neutral wells 0, TNF-alpha wells 100 | activation, % at 7.58 µM | actives 0.37% (n = 260,000) | AID 686992;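 active means mean E-selectin-positive cell signal at least 10% of the positive control, reached in at least 60% of replicates, without over 20% cell loss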
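Material: HUVEC primary endothelial cells; Amount: 3,000 cells per well; Dosing: single concentration; Medium: EGM-2 growth medium on 0.1% gelatin-coated wells; Read-out basis: percent E-selectin-positive cells; Signal: immunofluorescence imaging; Control set: TNF-alpha, DMSO.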
C2C12 statin: suppressors of simvastatin-induced myotoxicity in C2C12 myotubes; rescue of ATP level, % at 7.49 µM; AID 602340; ATP luminescence, 48 h; scaled: DMSO 0, geranylgeraniol control 100; actives 0.78% (n = 330,000);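 active means mean ATP rescue above about 67%, or every replicate alone reaching that limit, limit read from the data, passing the limit was not always enough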;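 further: myotubes were challenged with 10 µM simvastatin during compound exposure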
rRNA inh HTS: selective bacterial rRNA inhibition in E. coli | AID 720706 | actives 1.6% (n = 350,000) | GFP signal change (wild-type ribosome), % (concentration not given with the values) | E. coli WT GFP vs humanized-ribosome RFP mutants, fluorescence, 24 h; hits give low values; DMSO median 0, no signal -100;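 active means significant combined selectivity score with lowered wild-type GFP, culture density cut under 30%, mutant RFP and density less affected; inactive means any of these conditions unmet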
FN deposit inh: fibronectin deposition inhibition | actives 0.086% (n = 350,000) | AID 743247 | AH1F fibroblasts, Alexa488-fibronectin deposition fluorescence, overnight | inhibition, % at 12.6 µM;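 active means mean inhibition across replicates of 30% or more, regardless of how many single replicates reach that level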
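Material: AH1F fibroblast monolayer depositing Alexa488-labelled fibronectin into matrix / Amount: 10000 AH1F cells per well / Signal: fluorescence 485/525 nm / Medium: DMEM, 2% serum / Compound: single dose, pinned / Incubation: 1 h cell adhesion before compound, then overnight fibronectin incubation / Reagent: Alexa488-FN, 24 nM final / Read-out: inhibition of fibronectin deposition signal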
SIRT5 block: blocks human SIRT5 desuccinylation of peptide; Q9NXA8; Purified SirT5, succinyl-peptide AMC, trypsin-coupled fluorescence; inhibition, % at 15 µM; actives 1.1% (n = 330,000); in the data active means inhibition above about 15%
Target sequence (Q9NXA8 whole entry, looked up): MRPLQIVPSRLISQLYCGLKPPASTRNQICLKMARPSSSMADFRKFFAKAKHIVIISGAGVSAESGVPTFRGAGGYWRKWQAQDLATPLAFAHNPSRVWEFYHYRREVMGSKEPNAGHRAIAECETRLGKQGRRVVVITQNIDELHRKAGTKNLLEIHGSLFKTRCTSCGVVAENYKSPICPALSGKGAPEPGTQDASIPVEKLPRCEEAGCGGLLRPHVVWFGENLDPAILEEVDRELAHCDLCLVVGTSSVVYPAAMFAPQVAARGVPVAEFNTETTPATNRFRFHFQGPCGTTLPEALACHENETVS
FGF22 binding: binders of recombinant human FGF22 by thermal shift | SYPRO orange fluorescence; percent of sucrose octasulfate shift, DMSO zero | activity (Tm shift, normalised), % at 9.99 µM | actives 1.5% (n = 340,000);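 active means mean Tm shift, scaled 0 neutral to 100 positive control, at about 1.3% or above, every replicate too, limit read from the data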
Target sequence (Q9HCT0 whole entry, looked up): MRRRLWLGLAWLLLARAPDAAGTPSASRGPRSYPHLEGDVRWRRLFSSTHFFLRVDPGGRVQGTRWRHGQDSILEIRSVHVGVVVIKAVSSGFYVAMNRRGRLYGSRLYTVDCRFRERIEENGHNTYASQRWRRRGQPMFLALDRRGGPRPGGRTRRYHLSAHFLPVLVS
Large screens that a line does not name were inactive.

Cc1ccc(C=NNc2nc3c([nH]2)c(=O)n(C)c(=O)n3C)cc1	FGF22 binding 44 (no result: SIRT5 block)
COc1ccc(OCCn2cc(/C=N/NC(=O)c3ccncc3)c3ccccc32)cc1	rRNA inh HTS -20.5 (no result: C2C12 statin)
C[C@@H]1CN([C@@H](C)CO)S(=O)(=O)c2ccc(C#C[C@@H](C)O)cc2O[C@H]1CN(C)Cc1ccc(-c2ccccc2)cc1	SIRT5 block 35 (no result: FN deposit inh)
O=C(C[C@@H]1CC[C@@H]2[C@H](COC[C@@H](O)CN2S(=O)(=O)c2cccc(F)c2)O1)Nc1ccccc1	none (no result: SIRT5 block)
CO[C@H]1CN(C)C(=O)c2ccc(NS(=O)(=O)c3cccc(C)c3)cc2OC[C@@H](C)NC[C@@H]1C	none
CCN(CC)S(=O)(=O)c1ccc(/C=C/C(=O)Nc2cccc(F)c2)cc1	rRNA inh HTS -17.1 (no result: E-selectin induc, C2C12 statin)
O=C(CN1CCCC1)OCCCc1ccccc1	FGF22 binding 44 (no result: E-selectin induc, C2C12 statin)
CC(C)[C@H]1C(=O)N[C@@H](c2ccc(F)cc2)CC=CC[C@H](C)Oc2ccccc2C(=O)N1C (mixture of isomers)	none (no result: E-selectin induc, C2C12 statin, SIRT5 block, FGF22 binding)
Nc1nc(NCc2ccco2)nc(N2CCCC2)c1[N+](=O)[O-]	none (no result: C2C12 statin, SIRT5 block)
O=C(CCCCCCC(=O)Nc1ccc(CO)cc1)NOCc1ccccc1	none (no result: E-selectin induc, C2C12 statin, rRNA inh HTS, FN deposit inh)
Cn1c(=O)c([N+](=O)[O-])c(N2CCSCC2)c2ccccc21	none
CN1C(=O)c2cc(NC(=O)c3cc(F)cc(F)c3)ccc2OC[C@@H]2O[C@@H](CC(=O)O)CC[C@@H]21	none
C[C@@H]1CN([C@@H](C)CO)C(=O)c2cc(NC(=O)C3CCCCC3)ccc2O[C@@H](C)CCCCO[C@H]1CN(C)C(=O)c1ccccc1	FGF22 binding 28.8 (no result: FN deposit inh)
COC(=O)c1c(NC(=O)C2Cc3ccccc3C(=O)O2)sc2c1CCCC2 (stereo not given)	none (no result: E-selectin induc)
CCN(CC)c1ccc(/C=C(\C#N)C(N)=S)cc1	rRNA inh HTS -22.5 (no result: C2C12 statin)
COc1ccc2[nH]c(=O)c(CN(c3ccccc3)S(=O)(=O)c3ccccc3)cc2c1	E-selectin induc 86
COc1ccc(/C=N/NC(=O)c2cccnc2)cc1CN1CCCc2ccccc21	rRNA inh HTS -28 (no result: E-selectin induc, C2C12 statin, FN deposit inh)
COc1ccc2c3c([nH]c2c1)[C@H](CO)N(Cc1ccccc1F)CC31CN(S(C)(=O)=O)C1	none (no result: C2C12 statin, FN deposit inh, SIRT5 block)
Cn1c(SCc2nc(-c3ccc(Br)cc3)no2)nnc1-c1ccco1	none (no result: rRNA inh HTS, SIRT5 block, FGF22 binding)
Cc1ccc(Nc2nc(N)c([N+](=O)[O-])c(N3CCOCC3)n2)cc1C	none (no result: E-selectin induc, C2C12 statin, SIRT5 block)
Oc1ccc(N=Nc2n[nH]c(-c3ccc(Cl)cc3)n2)cc1	rRNA inh HTS -17.7 (no result: E-selectin induc, FN deposit inh)
CC1Sc2ccc(C(=O)Nc3ncccc3O)cc2NC1=O (stereo not given)	none (no result: E-selectin induc, FN deposit inh)
CCOc1ccc2nc(NC(=O)C34CC5CC(CC(NC(C)=O)(C5)C3)C4)sc2c1	rRNA inh HTS -33
O=C(Cc1c(Cl)cccc1Cl)Nc1cccc(S(=O)(=O)N2CCOCC2)c1	rRNA inh HTS -23 (no result: C2C12 statin)
Cc1cccc(NC(=O)CC23CC4CC(C2)CC(n2nnc(C)n2)(C4)C3)c1	rRNA inh HTS -22.6 (no result: E-selectin induc, C2C12 statin)
O=C(/C=C/c1cn(CC(O)CN2CCCCC2)c2ccccc12)c1cccs1 (stereo not given)	none (no result: E-selectin induc, C2C12 statin, rRNA inh HTS, SIRT5 block, FGF22 binding)
N#Cc1c(-c2ccccc2)nc(SCC(=O)Nc2ccccc2)[nH]c1=O	none (no result: C2C12 statin, rRNA inh HTS, SIRT5 block, FGF22 binding)
COc1cnc(-c2ccccc2)c(-c2ccccc2)n1	rRNA inh HTS -32
CS(=O)(=O)c1ccc2nc(NC(=O)C3=NN(c4ccccc4)C(=O)CC3)sc2c1	none (no result: C2C12 statin)
C[C@@H]1CCCCO[C@@H](CN(C)C(=O)Nc2ccc(C(F)(F)F)cc2)[C@@H](C)CN([C@H](C)CO)C(=O)c2cc(NC(=O)Nc3ccc(F)cc3)ccc2O1	none (no result: C2C12 statin)
